SR-BI DiI inh – inhibitors of SR-BI mediated HDL lipid uptake, primary screen, ldlA[mSR-BI] cells, fluorescence, single point; Scavenger receptor class B member 1 (Mus musculus), Q61009; ldlA[mSR-BI] CHO cells, DiI-HDL uptake fluorescence, 3 h; inhibition, % at 12.5 µM; 0.96% of 320,000 active; AID 488896, 2010;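 active = mean replicate inhibition of at least 70% and a set share of replicates each scoring 70 or more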;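 note: 0% = median of neutral control wells and 100% = median of positive control wells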
Target sequence (Q61009 whole entry, looked up): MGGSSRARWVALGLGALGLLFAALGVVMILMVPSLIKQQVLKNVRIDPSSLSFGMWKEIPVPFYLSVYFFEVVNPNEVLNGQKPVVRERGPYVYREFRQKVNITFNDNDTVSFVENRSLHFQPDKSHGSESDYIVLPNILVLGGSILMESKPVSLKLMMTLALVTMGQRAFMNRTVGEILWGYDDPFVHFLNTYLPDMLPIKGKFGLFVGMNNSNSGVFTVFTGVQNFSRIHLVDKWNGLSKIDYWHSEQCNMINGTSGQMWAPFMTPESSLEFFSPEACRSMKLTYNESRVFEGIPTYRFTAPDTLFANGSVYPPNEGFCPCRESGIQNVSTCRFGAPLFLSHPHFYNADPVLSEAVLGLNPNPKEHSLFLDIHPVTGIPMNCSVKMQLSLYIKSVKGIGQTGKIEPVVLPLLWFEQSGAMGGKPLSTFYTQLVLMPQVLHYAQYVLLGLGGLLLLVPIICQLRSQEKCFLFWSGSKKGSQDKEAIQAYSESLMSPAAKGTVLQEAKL
NSD2 HMT inh – NSD2 histone methyltransferase inhibitors, primary screen, biochemical, AlphaScreen, single concentration, set 2; Histone-lysine N-methyltransferase NSD2 (Homo sapiens), O96028; NSD2 peptide methylation, 120 min; inhibition, % at 12.5 µM; 0.54% of 310,000 active; AID 743445, 2014; in the data active = inhibition above about 50%
sPLA2-III inh – human group III sPLA2 inhibitors, primary screen, biochemical, QFRET, BODIPY PC-A2 liposome substrate. Group 3 secretory phospholipase A2 (Homo sapiens), Q9NZ20. QFRET BODIPY PC-A2 liposome hydrolysis, fluorescence. inhibition, % at 12.2 µM. 0.56% of 370,000 active. AID 743126, 2013;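 active = inhibition above mean plus 3 SD of compounds lying within the high and low control bounds, cut at about 19% in these data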;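 note: 0% = median of test compound wells and 100% = no enzyme DMSO wells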
Xi reactivation – activators of inactive X chromosome reactivation, primary screen, imaging, XiGFP fibroblasts, GFP high-content imaging, set 2. XiGFP mouse fibroblasts, % GFP-positive cells imaging, 3 d; cells co-treated with 5-aza-dC sensitizer; scaled so ellipticine positive control = 100%. activation, % at 7.58 µM. 0.055% of 360,000 active. AID 743238, 2013;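 active = mean normalized replicate activation at least 10% and every replicate at or above 10%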;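 note: 0% = median of on-plate neutral control wells and 100% = ellipticine 6 µM median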
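Assay system – SV40-immortalized XiGFP fibroblast cells, line 68-5-11 · Buffer or medium – DMEM supplemented with 5-aza-dC as sensitizing agent · Dosing – one concentration, pinned · Benchmarks – positive control ellipticine, 6 µM final · Times – 3 days compound exposure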
SR-BI uptake up – activators of SR-BI mediated DiI-HDL uptake, primary screen, ldlA[mSR-BI] CHO cells, DiI fluorescence; 0.096% of 320,000 active; 3 h; 100 = double the neutral-control signal; activation, % at 12.5 µM;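 active = mean replicate activation of at least 60% and every replicate at or above 60%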;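 note: 0% = median plate neutral-control signal and 100% = twice that signal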
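Test system: SR-BI-overexpressing, LDLR-lacking CHO cells; Also added: labelled HDL, 10 µg/mL; Measured by: bottom-read cell fluorescence after medium removal, ex 550/em 595 nm; Timing: 3 h uptake period with compound, 37 °C; Buffer or medium: F12, 0.5% BSA, 25 mM HEPES; Doses: single compound concentration, delivered by pin transfer.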
ARNT-TACC3 inh – disruptors of ARNT/TACC3 protein interaction, primary screen, biochemical, AlphaScreen, single concentration. Transforming acidic coiled-coil-containing protein 3 (Homo sapiens), Q9Y6A5. AlphaScreen His-ARNT PAS-B/GST-TACC3 binding, luminescence; TACC3 fragment carries E629A point mutation. inhibition, % at 9.99 µM. 0.66% of 390,000 active. AID 623870, 2012;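 active = mean inhibition of replicates at least 50% and at least half of replicates each reaching 50%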;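 note: 0% = complete ARNT plus TACC3 wells and 100% = ARNT alone without TACC3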
hGIII sPLA2 conf – human group III sPLA2 inhibitors, confirmation, biochemical, QFRET, triplicate; shares compounds with sPLA2-III inh; recombinant hGIII-sPLA2, BODIPY PC-A2 QFRET fluorescence; inhibition, % at 12.2 µM; 34% of 2,000 active; AID 743280, 2014;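 active = mean inhibition across triplicates above the hit cutoff set in the earlier primary screen, cut at about 19% in these data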;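 note: 0% = enzyme with DMSO and 100% = DMSO wells lacking enzyme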
535nm interf – 535nm fluorescence optical interference, confirmation, artefact control for HGIII-sPLA2 inhibitor project, biochemical, QFRET; shares compounds with sPLA2-III inh; BODIPY FL product fluorescence interference; inhibition, % at 12.2 µM; 8.5% of 2,000 active; AID 743282, 2014;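 active = average inhibition above the solvent-only control mean plus 3 SD, cut at about 6% in these data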;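 note: 0% = DMSO with substrate plus product and 100% = DMSO with substrate alone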
BODIPY interf DR – 535nm fluorescence optical interference, dose response, artefact control for HGIII-sPLA2 inhibitor project, biochemical, QFRET; shares compounds with sPLA2-III inh; BODIPY FL product fluorescence interference, cell-free; IC50, µM; 240 tested, under 10 active;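 active = IC50 at or below 10 µM; inactive = IC50 above 10 µM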
Numbers without * were called inactive; nt = no result shown. Sampled rows, rich in hits. Any-hit rate of the full collection: about 2%.

SMILES | SR-BI DiI inh | NSD2 HMT inh | sPLA2-III inh | Xi reactivation | SR-BI uptake up | ARNT-TACC3 inh | hGIII sPLA2 conf | 535nm interf | others
Fc1ccc2nc(-c3ccc(CN4CCC5(CC4)CNc4ccccc45)cc3)c(-c3ccccc3)nc2c1 | nt | 0.4 | 20.1* | -0.1 | nt | nt | 17.4 | -7.6
O=[N+]([O-])c1ccc(Cl)c(C2Nc3cccc4cccc(c34)N2)c1 | 33.5 | 0.7 | 32.0* | nt | -33.5 | 10.2 | 56.7* | 17.9*
NC(=S)NN=Cc1nccc2c(C(F)(F)C(F)(F)C(F)(F)F)cccc12 | nt | 5.7 | 31.4* | 0.4 | nt | nt | 38.6* | -4.4 | BODIPY interf DR=>122
O=C(Oc1cccc(/C=N/Nc2nc(N3CCOCC3)nc(N3CCOCC3)n2)c1)c1ccco1 | -18.6 | 0.7 | 3.7 | nt | 18.6 | -17.5 | nt | nt
CCn1c(/C=C/c2c(C)n(CC)c3ccccc23)nc2ccccc2c1=O | 13.2 | -0.7 | 23.9* | 0.6 | -13.2 | -14.9 | 0.4 | -8.6
COc1ccc2nc(Nc3nc4cc5c(cc4s3)OCO5)sc2c1 | 16.3 | -2.4 | 23.2* | 0.0 | -16.3 | -2.9 | 36.7* | 4.8 | BODIPY interf DR=>122
CN(C)N1C(N)=C(C#N)C(c2cccc([N+](=O)[O-])c2)C2=C1CC(C)(C)CC2=O (configuration not stated) | -17.1 | -1.7 | 20.3* | 0.0 | 17.1 | 1.5 | 0.2 | -6.3
COc1ccc(-n2c(C)c3c(OC)cccc(=O)c3c2C)cc1 | 25.7 | 8.9 | 10.9 | nt | -25.7 | 6.5 | nt | nt
N#Cc1ccccc1S(=O)(=O)N1CCN(C(=O)C2COc3ccccc3O2)CC1 (configuration not stated) | -3.3 | -2.6 | -6.7 | 0.2 | 3.3 | -0.8 | nt | nt
CCOC(=O)CNS(=O)(=O)Cc1ccccc1 | -25.8 | nt | 7.2 | -0.1 | 25.8 | 9.3 | nt | nt
CC1CN(C(=S)SCCN2Cc3ccccc3C2=O)CC(C)O1 (configuration not stated) | 7.7 | 0.4 | 1.6 | 0.0 | -7.7 | -2.5 | nt | nt
NC(c1csc(Nc2cc(Oc3ccccc3)ncn2)n1)c1ccccc1Cl (configuration not stated) | nt | -0.7 | 21.2* | 0.0 | nt | nt | 13.0 | -2.7
CC(=O)Nc1nc(NC(=O)/C=C/c2ccccc2)n(-c2ccccc2)n1 | -2.1 | 0.7 | -7.7 | -0.1 | 2.1 | 4.6 | nt | nt
COCC(O)Cn1ccnc1N=Nc1ccccc1 (configuration not stated) | nt | 2.2 | -1.1 | -0.1 | nt | nt | nt | nt
O=C(N/N=C/c1ccc(O)c(O)c1O)/C(=C/c1ccc([N+](=O)[O-])cc1)NC(=O)c1ccccc1 | 97.8* | -4.5 | 24.6* | nt | -97.8 | 64.3* | 28.7* | 6.1*
CCCCN(CCCC)C(=S)NC(=O)c1ccccc1Cl | -12.4 | -3.5 | 30.2* | 0.1 | 12.4 | 11.0 | 10.8 | -0.6
O=S(=O)(O)c1ccc(O)c2cc(Nc3ccccc3)ccc12 | -12.2 | nt | 25.0* | 0.2 | 12.2 | 3.2 | 11.0 | 1.0
CCOc1ccc2c(c1)-c1c(ssc1=S)C(C)(C)N2C(=O)CSC1=NCCS1 | 27.5 | -1.2 | 36.3* | 0.0 | -27.5 | 1.4 | 20.2* | -7.9
Cc1cc(=O)cc(C)n1-c1ccc(Cl)cc1 | -7.5 | -2.3 | 5.7 | 0.1 | 7.5 | 7.5 | nt | nt
Cc1ccccc1OCC(=O)NNC(=S)NC(=O)c1ccccc1[N+](=O)[O-] | -12.2 | 1.5 | 23.2* | 0.1 | 12.2 | -0.7 | 28.3* | -4.1 | BODIPY interf DR=>122

Bioassay records from PubChem.
